Laboratory results from ChEMBL document CHEMBL1833971, “Towards rational design of cannabinoid receptor 1 (CB1) antagonists for peripheral selectivity” (Bioorg Med Chem Lett, 2011).

What was measured:
MDCK = assay: Permeability from apical to basolateral side of MDR1 transfected MDCK cells at 3.16 uM after 1 hr by LC/MS analysis; format: ADME, cell-based, Canis lupus familiaris; settings: dog
Summary of the method: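 MDCK-mdr1 cells grown on filters for 4 days to confluence. Compound added apically at 3.16 μM, incubated 1 hr at 37°C. Apical-to-basal transport quantified by mass spectrometry in MRM mode, tuned per compound by infusion.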

Cannabinoid receptor 2 = Cannabinoid receptor 2 (Homo sapiens, UniProt P34972); assay: Displacement of [3H]-CP55940 from human CB2 receptor expressed in CHO-K1 cells after 1 hr by liquid scintillation spectrometry; format: cell-based
Summary of the method: (§1)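 Membranes from CHO-K1 cells over-expressing CB1 or CB2 used for [3H]CP55940 displacement, giving Ki at each receptor. Selectivity taken as the comparison of the CB2 and CB1 Ki values.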

Cannabinoid receptor 1 [1] = target: T1, Cannabinoid receptor 1 (Homo sapiens, UniProt P21554); assay: Displacement of [3H]-SR141716A from human CB1 receptor expressed in CHO-K1 cells after 1 hr by liquid scintillation counting; format: cell-based
Cannabinoid receptor 1 [2] = target: T1, Cannabinoid receptor 1; assay: Displacement of [3H]-CP55940 from human CB1 receptor expressed in CHO-K1 cells after 1 hr by liquid scintillation spectrometry; format: cell-based
Cannabinoid receptor 1 [3] = target: T1, Cannabinoid receptor 1; assay: Antagonist activity at human CB1 receptor transfected in CHO-K1 cells co-expressing G-alpha-q16 protein assessed as inhibition of G-alpha-q16 protein-mediated intracellular calcium mobilization; format: functional, cell-based
Homo sapiens = organism: Homo sapiens; assay: Selectivity ratio of Ki for human CB2 receptor to Ki for human CB1 receptor; summary of the method: as §1

T1 sequence (P21554 whole entry): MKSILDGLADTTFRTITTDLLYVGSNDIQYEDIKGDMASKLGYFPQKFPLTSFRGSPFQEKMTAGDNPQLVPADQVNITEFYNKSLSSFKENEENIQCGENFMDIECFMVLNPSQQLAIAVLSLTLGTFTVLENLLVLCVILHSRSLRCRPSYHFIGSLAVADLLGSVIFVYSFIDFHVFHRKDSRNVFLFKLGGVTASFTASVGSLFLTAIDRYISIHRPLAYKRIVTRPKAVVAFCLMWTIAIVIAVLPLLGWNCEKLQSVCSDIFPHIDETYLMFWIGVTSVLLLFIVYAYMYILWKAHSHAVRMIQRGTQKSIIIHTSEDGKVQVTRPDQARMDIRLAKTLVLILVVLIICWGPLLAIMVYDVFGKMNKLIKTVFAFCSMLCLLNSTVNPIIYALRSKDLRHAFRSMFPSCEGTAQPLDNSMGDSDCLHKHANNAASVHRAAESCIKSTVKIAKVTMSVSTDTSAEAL
Sequence of Cannabinoid receptor 2 (P34972 whole entry): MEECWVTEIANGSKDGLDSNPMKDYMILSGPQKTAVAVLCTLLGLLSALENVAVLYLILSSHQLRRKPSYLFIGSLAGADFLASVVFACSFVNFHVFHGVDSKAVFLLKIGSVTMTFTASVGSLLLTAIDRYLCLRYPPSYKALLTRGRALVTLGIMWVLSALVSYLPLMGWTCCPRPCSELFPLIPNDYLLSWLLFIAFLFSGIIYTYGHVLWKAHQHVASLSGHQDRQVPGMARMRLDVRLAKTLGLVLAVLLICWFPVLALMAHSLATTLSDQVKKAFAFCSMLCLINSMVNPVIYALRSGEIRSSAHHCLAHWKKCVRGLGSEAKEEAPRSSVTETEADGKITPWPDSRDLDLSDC

| Ki (Cannabinoid receptor 2) | Ki (Cannabinoid receptor 1 [1]) | Ki (Cannabinoid receptor 1 [2]) | Ke (Cannabinoid receptor 1 [3]) | Ratio Ki (Homo sapiens) | SMILES | permeability (MDCK) |
| --- | --- | --- | --- | --- | --- | --- |
| 1790 nM | – | – | – | – | Cc1c(C(=O)NC[C@H]2CC[C@@H](CNS(N)(=O)=O)CC2)nn(-c2ccc(Cl)cc2Cl)c1-c1ccc(Cl)cc1 | < 1% |
| – | – | – | 2.83 µM | – | Cc1c(C(=O)NCc2cccc(CNS(C)(=O)=O)c2)nn(-c2ccc(Cl)cc2Cl)c1-c1ccc(Cl)cc1 | – |
| 4010 nM | 26 nM | 102 nM | – | 39 | Cc1ccc(NC(=O)c2nn(-c3ccc(Cl)cc3Cl)c(-c3ccc(Cl)cc3)c2C)cn1 | – |
| – | – | – | 5.34 µM | – | Cc1c(C(=O)NCCCN(C)CCCNS(C)(=O)=O)nn(-c2ccc(Cl)cc2Cl)c1-c1ccc(Cl)cc1 | – |
| – | – | – | 2.93 µM | – | Cc1c(C(=O)NCc2ccc(CNS(C)(=O)=O)cc2)nn(-c2ccc(Cl)cc2Cl)c1-c1ccc(Cl)cc1 | – |
| – | – | – | 0.376 µM | – | Cc1c(C(=O)NCc2ccc(CNS(N)(=O)=O)cc2)nn(-c2ccc(Cl)cc2Cl)c1-c1ccc(Cl)cc1 | – |
| 1740 nM | 13 nM | 56 nM | – | 31 | Cc1c(C(=O)Nc2ccncc2)nn(-c2ccc(Cl)cc2Cl)c1-c1ccc(Cl)cc1 | – |
| 2310 nM | – | – | – | – | Cc1c(C(=O)NCC2CCC(CNS(N)(=O)=O)CC2)nn(-c2ccc(Cl)cc2Cl)c1-c1ccc(Cl)cc1 (mixture of isomers) | – |
| 1010 nM | 20 nM | 49 nM | 0.304 µM | 21 | Cc1c(C(=O)NCCCCCCCNS(N)(=O)=O)nn(-c2ccc(Cl)cc2Cl)c1-c1ccc(Cl)cc1 | – |
| 780 nM | – | – | – | – | Cc1c(C(=O)NCCCCCCCNS(C)(=O)=O)nn(-c2ccc(Cl)cc2Cl)c1-c1ccc(Cl)cc1 | – |
| 4520 nM | 61 nM | 294 nM | 1.39 µM | 15 | Cc1c(C(=O)Nc2cc[n+]([O-])cc2)nn(-c2ccc(Cl)cc2Cl)c1-c1ccc(Cl)cc1 | – |
| – | – | – | 4.2 µM | – | Cc1c(C(=O)NCc2cccc(CNS(N)(=O)=O)c2)nn(-c2ccc(Cl)cc2Cl)c1-c1ccc(Cl)cc1 | – |

| SMILES | Ki (Cannabinoid receptor 2) | Ki (Cannabinoid receptor 1 [1]) | Ki (Cannabinoid receptor 1 [2]) | Ke (Cannabinoid receptor 1 [3]) | Ratio Ki (Homo sapiens) | permeability (MDCK) |
| --- | --- | --- | --- | --- | --- | --- |
| Cc1c(C(=O)NCC2CCC(CNS(C)(=O)=O)CC2)nn(-c2ccc(Cl)cc2Cl)c1-c1ccc(Cl)cc1 (mixture of isomers) | 900 nM | 11 nM | 55 nM | – | – | – |
| Cc1c(C(=O)NC[C@H]2CC[C@@H](CNS(C)(=O)=O)CC2)nn(-c2ccc(Cl)cc2Cl)c1-c1ccc(Cl)cc1 | 960 nM | 8 nM | 36 nM | – | – | < 1% |
| Cc1c(C(=O)Nc2ccc(C)[n+](C)c2)nn(-c2ccc(Cl)cc2Cl)c1-c1ccc(Cl)cc1 | 2270 nM | 786 nM | 1700 nM | – | 1.3 | – |
